Experimental findings from PubChem BioAssay are described below.

Calls of active or inactive are those of the source.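 The calls were made as follows, unless noted: active = NADPH fluorescence slope more negative than the mean of all samples by about 3 SD, 99.7% confidence; inactive = the rest.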

Experiment [1] in a line: inhibitors of TNFa-induced NFkB p65 translocation, primary screen, imaging, HUVEC, MLSMR starter and 10KST1 sets (AID 438;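 active = inhibition above 20% together with a positive visual image hit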;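 also: compound added about 3h40 before a 20 min TNFalpha stimulation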;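 as to inhibition: signal is the nuclear over cytoplasmic p65 intensity ratio per well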). Particulars: HUVEC TNFa-induced p65 nuclear translocation; cell count: measured here: nuclei count (cytotoxicity indicator), at 2.08 µM; inhibition: at 2 µM, stronger effect = higher value, 0% TNFa-plus-vehicle, 100% no-TNFa wells.
A short description of experiment [2]: inhibitors of mutant huntingtin aggregation, primary screen, imaging, exon1htt(103Q)mCFP cells, high-content imaging (AID 483;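 active = visual image review flags a hit and inhibition of aggregation exceeds 20%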;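 also: compound exposure lasted 3 days before fixation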;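 as to nuclei count: percent of the per-plate median nuclei count of sample wells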). Conditions: exon1htt(103Q)mCFP cell line, aggregate imaging, at 2 µM; inhibition of aggregation: stronger effect = higher value; nuclei count: measured here: cell count, toxicity.
Experiment [3] can be described thus: inhibitors of E-selectin induction by TNFa, primary screen, imaging, HUVEC, immunofluorescence, MLSMR starter and 10KST1 sets (AID 487;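 active = visually confirmed hit in the image check and inhibition above 20%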;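 as to inhibition: signal is fraction of cell area covered by stained E-selectin grains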;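 as to nuclei count: 100% = median nuclei count of all wells on the same plate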). Particulars: HUVEC TNFalpha-induced E-selectin immunofluorescence imaging, at 2 µM; inhibition: stronger effect = higher value; nuclei count: measured here: cell number, toxicity.
In experiment [4] the target is Voltage-gated potassium channel subunit beta-2 (Rattus norvegicus) (UniProt P62483). Description: KvBeta enzyme negative modulators, primary screen, biochemical, NADPH fluorescence (AID 622;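 active = fluorescence slope higher than the sample average by over 3 SD, cut at about -0.22 in these data, passing the limit was not always enough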;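 also: slope of raw intensity against log time taken from 70 to 1610 s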). Particulars: recombinant KvBeta, 4-cyanobenzaldehyde reduction, at 10 µM, stronger effect = higher value.
Experiment [5] has the same target. Description: KvBeta positive modulators, primary screen, biochemical, NADPH fluorescence (AID 623).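 Also: fluorescence intensity change per second fitted from 20 to 320 s.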 Conditions: Recombinant KvBeta, NADPH fluorescence decrease slope, 10 min; at 10 µM; stronger effect = lower value.
For experiment [6], the target named is Muscarinic acetylcholine receptor M4 (Homo sapiens) (UniProt P08173). The experiment is described as follows: compounds altering M4/GIRK thallium flux, either direction, primary screen, M4 allosteric agonist project, cell-based, HEK293 M4/GIRK, BTC-AM (AID 625;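 active = fluorescence slope after compound addition differing from the mean of all tested samples at 99.7% confidence, mostly higher but some lower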;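 also: thallium influx through GIRK channels coupled to M4 in HEK293 cells with BTC-AM dye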). Conditions: at 10 µM, actives lie on both sides. In a few lines:
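assay system = HEK293 cells with M4 receptor and GIRK channels | medium = pH 7.3 thallium assay buffer | doses = 10 µM final, single point | timing = cells overnight at 37 °C, BTC-AM loading 1 h, reads 2 min total | signal = BTC-AM fluorescence, 1 Hz kinetic reads | read-out = post-addition slope, 15–24 s, of baseline-normalized fluorescence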

Experiment [7] is described as follows: inhibitors of Sendai virus-induced IRF3 signaling, primary screen, TLR/RLR signaling modifier project, cell-based, Sendai virus stimulus, luciferase, 10K MLSCN set (AID 602276;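 active = inhibition at or above 50% at 10 µM; inactive = inhibition below 50%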;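 also: firefly luciferase from ISG56 promoter only with Renilla not read in this screen; 0% = Sendai virus plus DMSO and 100% = medium plus DMSO without virus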). Conditions: HEK293 RL24 IRF3 luciferase reporter, at 10 µM, stronger effect = higher value. In general terms: Reporter assays use an easily measured gene product as a stand-in for the process of interest.

Experiment [8] can be described thus: inhibitors of poly I:C-induced TLR3 signaling, primary screen, cell-based, poly I:C stimulus, luciferase, 10K MLSCN set (AID 602277;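 active = inhibition of the reporter signal at or above 50%; inactive = inhibition below 50%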). Particulars: HEK293-TLR3 RL24 IRF3 luciferase reporter, at 10 µM, stronger effect = higher value.

Muscarinic acetylcholine receptor M4 (Homo sapiens), sequence (P08173 whole entry, looked up): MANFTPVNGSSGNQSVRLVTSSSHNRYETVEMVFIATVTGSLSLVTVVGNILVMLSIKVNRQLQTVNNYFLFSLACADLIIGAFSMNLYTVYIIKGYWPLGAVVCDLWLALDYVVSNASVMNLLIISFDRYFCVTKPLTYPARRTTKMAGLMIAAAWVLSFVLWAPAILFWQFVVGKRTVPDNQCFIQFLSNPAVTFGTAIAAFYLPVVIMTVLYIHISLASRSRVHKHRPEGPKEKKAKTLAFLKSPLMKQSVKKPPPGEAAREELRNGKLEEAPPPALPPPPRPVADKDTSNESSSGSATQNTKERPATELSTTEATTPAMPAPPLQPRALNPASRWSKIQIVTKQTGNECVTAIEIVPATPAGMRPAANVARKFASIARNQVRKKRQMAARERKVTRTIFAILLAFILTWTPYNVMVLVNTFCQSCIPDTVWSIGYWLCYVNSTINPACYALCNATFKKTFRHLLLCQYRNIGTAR
Voltage-gated potassium channel subunit beta-2 (Rattus norvegicus), sequence (P62483 whole entry, looked up): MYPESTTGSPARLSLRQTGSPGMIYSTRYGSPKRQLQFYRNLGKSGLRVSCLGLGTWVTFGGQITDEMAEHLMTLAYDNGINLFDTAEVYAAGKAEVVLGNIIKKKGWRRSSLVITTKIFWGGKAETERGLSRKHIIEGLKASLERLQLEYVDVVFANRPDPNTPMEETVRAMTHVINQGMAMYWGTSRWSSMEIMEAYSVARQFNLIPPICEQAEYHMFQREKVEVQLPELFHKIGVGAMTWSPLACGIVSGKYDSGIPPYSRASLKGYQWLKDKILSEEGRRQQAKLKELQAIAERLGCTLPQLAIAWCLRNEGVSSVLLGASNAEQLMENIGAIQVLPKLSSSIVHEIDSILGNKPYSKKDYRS

As for `O=c1cc(-c2ccc(Cl)cc2)[nH][nH]1`, the cell count in experiment [1] is 523. Further, the inhibition (in general, the change of the read-out against control, counted positive when it falls) in experiment [1] was -2.4% (inactive); in experiment [3], 54.7% (inactive); in experiment [7] it was 15.8% (inactive); in experiment [8], -16.8% (inactive). Moreover, in experiment [2], the inhibition of aggregation is 10.1% (inactive). The nuclei count in experiment [2] worked out at 104%; in experiment [3] it was 47.1%. In addition, the fluorescence slope in experiment [4] is -0.27 (inactive); in experiment [6] it was 0.00862 (inactive). For the same molecule, the NADPH fluorescence slope in experiment [5] was -4.3e-05 (inactive).
With `CC(C)=CC(=O)Nc1ccc(Br)cc1`, in experiment [1], the cell count is 670. The inhibition in experiment [1] is -11.9% (inactive); in experiment [3], 5.2% (inactive); in experiment [7] it was -88% (inactive); in experiment [8], -158% (inactive). Further, the inhibition of aggregation in experiment [2] was -6.6% (inactive). For the same molecule, the values for the nuclei count in experiment [2] and in experiment [3] were 73.9% and 91.1%, respectively. In addition, the figures for the fluorescence slope in experiment [4] and in experiment [6] were -0.582 (inactive) and 0.00668 (inactive), respectively. Moreover, the NADPH fluorescence slope in experiment [5] is -1.3e-05 (inactive).
As for `Cc1ccc(-c2csc3nnc(SCC(=O)NCc4ccco4)n23)cc1`, in experiment [1], the cell count was determined as 656. Also, the inhibition in experiment [1] is 5.2% (inactive); in experiment [3] it was -76.9% (inactive); in experiment [7], 17.2% (inactive); in experiment [8] it was 19.3% (inactive). The inhibition of aggregation in experiment [2] is -2.5% (inactive). Also, the nuclei count in experiment [2] was found to be 101%; in experiment [3], 94.1%. Besides, the values for the fluorescence slope in experiment [4] and in experiment [6] were -0.556 (inactive) and 0.00536 (inactive), respectively. Besides, the NADPH fluorescence slope in experiment [5] is -2.1e-05 (inactive).
With `Cc1ccccc1NC(=O)C1Cc2ccccc2C(=O)O1` (centres undefined), the cell count in experiment [1] stood at 193. The inhibition in experiment [1] was -5.8% (inactive); in experiment [3], 20.2% (inactive); in experiment [7], -9.01% (inactive); in experiment [8], -31.6% (inactive). Besides, in experiment [2], the inhibition of aggregation is -4.8% (inactive). The figures for the nuclei count in experiment [2] and in experiment [3] were 76.3% and 79.8%, respectively. Besides, the fluorescence slope was -0.529 (inactive) in experiment [4] and 0.00563 (inactive) in experiment [6]. The NADPH fluorescence slope in experiment [5] was -3.3e-05 (inactive).
For `CCCCOC(=O)CSc1nc2c(cc1C#N)C(=O)CC(C)(C)C2`, the cell count in experiment [1] was 531. The inhibition is 6.7% (inactive) in experiment [1], 37.8% (inactive) in experiment [3], -23.7% (inactive) in experiment [7] and -55.1% (inactive) in experiment [8]. For the same molecule, the inhibition of aggregation in experiment [2] is -21.3% (inactive). Moreover, the nuclei count in experiment [2] was found to be 98.4%; in experiment [3], 96.9%. Besides, the figures for the fluorescence slope in experiment [4] and in experiment [6] were -0.447 (inactive) and 0.00537 (inactive), respectively. Besides, the NADPH fluorescence slope in experiment [5] was -0.000295 (inactive).
Regarding `CCCc1nc2ccccc2c2nc(N)nn12`, the cell count in experiment [1] was found to be 435. The inhibition was 7.7% (inactive) in experiment [1], 21.4% (inactive) in experiment [3], 13.7% (inactive) in experiment [7] and 12.1% (inactive) in experiment [8]. Moreover, the inhibition of aggregation in experiment [2] was 13.1% (inactive). For the same molecule, the nuclei count worked out at 82.1% in experiment [2] and 101% in experiment [3]. The fluorescence slope in experiment [4] is -0.458 (inactive); in experiment [6] it was 0.00513 (inactive). The NADPH fluorescence slope in experiment [5] is 3.4e-05 (inactive).
On to `COC(=O)c1ccc(CN(c2ccccc2OC)S(=O)(=O)c2cccs2)o1`, for which the cell count in experiment [1] came out at 666. Further, the inhibition in experiment [1] is 8.1% (inactive); in experiment [3] it was 44.1% (inactive); in experiment [7], 3.68% (inactive); in experiment [8] it was 7.96% (inactive). For the same molecule, the inhibition of aggregation in experiment [2] was -4.4% (inactive). Moreover, the nuclei count in experiment [2] stood at 113%; in experiment [3], 98.6%. Further, the fluorescence slope was -0.534 (inactive) in experiment [4] and 0.00695 (inactive) in experiment [6]. Further, the NADPH fluorescence slope in experiment [5] is -5.7e-05 (inactive).
Consider `O=C(c1ccccc1)N1CCCCC(Sc2nnnn2-c2ccccc2)C1=O` (centres undefined), for which the cell count in experiment [1] was 385. Moreover, the inhibition was -15.4% (inactive) in experiment [1], -112% (inactive) in experiment [3], 4.27% (inactive) in experiment [7] and 4.71% (inactive) in experiment [8]. In addition, the inhibition of aggregation in experiment [2] is 28.5% (inactive). Also, the nuclei count in experiment [2] was determined as 76.4%; in experiment [3], 134%. Also, the results for the fluorescence slope in experiment [4] and in experiment [6] were -0.546 (inactive) and 0.00399 (inactive), respectively. Further, in experiment [5], the NADPH fluorescence slope was -2.4e-05 (inactive).
On to `CC(C)CC(c1nnnn1C1CCCC1)N1CCN(c2ccccc2F)CC1` (centres undefined), for which the cell count in experiment [1] was determined as 384. Besides, the inhibition was -3.6% (inactive) in experiment [1], -26.9% (inactive) in experiment [3], 15.2% (inactive) in experiment [7] and 26.4% (inactive) in experiment [8]. In experiment [2], the inhibition of aggregation was 6.8% (inactive). The nuclei count in experiment [2] came out at 91.4%; in experiment [3], 109%. Moreover, the fluorescence slope in experiment [4] was -0.589 (inactive); in experiment [6], 0.00507 (inactive). In addition, the NADPH fluorescence slope in experiment [5] is 2e-05 (inactive).
`Cc1csc(SCC(=O)NC(=O)NCc2ccccc2)n1`: in experiment [1], the cell count came to 624. Also, the inhibition was -17.1% (inactive) in experiment [1], -30.3% (inactive) in experiment [3], 15.1% (inactive) in experiment [7] and 20% (inactive) in experiment [8]. Moreover, the inhibition of aggregation in experiment [2] is -16.6% (inactive). The nuclei count in experiment [2] is 114%; in experiment [3], 123%. In addition, the fluorescence slope in experiment [4] is -0.407 (inactive); in experiment [6] it was 0.0067 (inactive). The NADPH fluorescence slope in experiment [5] was 9.9e-05 (inactive).
Turning to `CCOC(=O)N1CCC(N(C(=O)Nc2ccc(Cl)c(Cl)c2)C(C)CC)CC1` (centres undefined), the cell count in experiment [1] amounted to 346. The inhibition was -3.2% (inactive) in experiment [1], -44% (inactive) in experiment [3], 8.19% (inactive) in experiment [7] and -18.2% (inactive) in experiment [8]. The inhibition of aggregation in experiment [2] is 4.4% (inactive). Further, the nuclei count in experiment [2] turned out to be 120%; in experiment [3], 118%. Besides, the fluorescence slope is -0.489 (inactive) in experiment [4] and 0.00507 (inactive) in experiment [6]. The NADPH fluorescence slope in experiment [5] was -7.4e-06 (inactive).
Consider `O=C(CN1C(=O)CCSc2ccccc21)Nc1ccc2c(c1)OCO2`, for which the cell count in experiment [1] turned out to be 700. For the same molecule, the inhibition in experiment [1] was -1.6% (inactive); in experiment [3], -215% (inactive); in experiment [7], 12.5% (inactive); in experiment [8], 23.4% (inactive). The inhibition of aggregation in experiment [2] was 31.4% (inactive). Also, the values for the nuclei count in experiment [2] and in experiment [3] were 91.2% and 111%, respectively. Moreover, the fluorescence slope in experiment [4] was -0.474 (inactive); in experiment [6], 0.00631 (inactive). The NADPH fluorescence slope in experiment [5] is -2.4e-05 (inactive).
On to `COc1ccc(Cn2c(C)nc3c(c2=O)c2nc4ccccc4nc2n3Cc2ccco2)cc1`, for which the cell count in experiment [1] was found to be 375. The inhibition in experiment [1] was -0.6% (inactive); in experiment [3], -42.4% (inactive); in experiment [7], 23.6% (inactive); in experiment [8] it was 9.91% (inactive). Besides, the inhibition of aggregation in experiment [2] was -1.8% (inactive). In addition, the nuclei count in experiment [2] amounted to 100%; in experiment [3], 119%. Further, the fluorescence slope in experiment [4] was -0.368 (inactive); in experiment [6] it was 0.00431 (inactive). The NADPH fluorescence slope in experiment [5] is -4.4e-06 (inactive).
With `O=c1oc2ccccc2c(N2CCCCC2)c1CN1CCCCC1`, in experiment [1], the cell count worked out at 731. Further, the inhibition in experiment [1] was -5.4% (inactive); in experiment [3] it was 25.6% (inactive); in experiment [7], -13.6% (inactive); in experiment [8] it was -1.22% (inactive). Also, the inhibition of aggregation in experiment [2] was -7.2% (inactive). The nuclei count amounted to 108% in experiment [2] and 104% in experiment [3]. Also, the values for the fluorescence slope in experiment [4] and in experiment [6] were -0.549 (inactive) and 0.00538 (inactive), respectively. The NADPH fluorescence slope in experiment [5] was -6.2e-05 (inactive).
